# Source: PubChem BioAssay AID504382 (The Scripps Research Institute Molecular Screening Center, 2011)
# Among all 2,500 compounds or so, about 460 (18%) were called active.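 Rule for the calls: active = mean activation above a cutoff of low control average plus 3 SD from the earlier screen (cut at about 12% in these data); inactive = the rest.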 Only a sample is shown.
# Test: IANBD-channel fluorescence artefacts in buffer – biochemical, artefact control for cardiac RTF calcium sensitizer project, confirmation (AID 504382)
# Conditions: IANBD fluorescence interference counterscreen, EC20 Ca2+, at 7.2 µM, hits give high values, scaled: EC20 calcium 0, EC100 calcium 100
# Outline: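 Also added: EC20 calcium, 0.472 mM; dosing: single nominal 7.2 µM compound dose, 0.7% DMSO final; timing: 15 min, 25 °C; detection: fluorescence intensity, excitation 480 nm, emission 540 nm; replicates: each compound tested in triplicate wells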
row,SMILES,fluorescence artifact activation
1,COc1cccc(S(=O)(=O)Nc2cccc(C(=O)N3CCCCCC3)c2)c1,0.03% (inactive)
2,Nc1cccc(N2C(=O)c3cccc4c(N)ccc(c34)C2=O)c1,0.16% (inactive)
3,CN1CCc2c(sc3c2C(=O)NC(c2ccccn2)N3)C1 (centres undefined),0.36% (inactive)
4,Cc1c2c(n3c(nc4ccccc43)c1C#N)N(CCN1CCOCC1)CC2,0.13% (inactive)
5,CCN1C(=O)/C(=C/N2CCc3ccccc32)SC1=S,12.6% (active)
6,CCCOc1ccc(C2C(C(=O)/C=C/c3ccco3)=C(O)C(=O)N2CCN2CCOCC2)cc1OC (centres undefined),9.14% (inactive)
7,Cc1nc2c(C#N)cnn2c2c1CCN(Cc1ccccc1)N2C,138% (active)
8,O=S(=O)(O)c1nc2ccccc2n1Cc1ccccc1,16.5% (active)
9,COc1cc(C(=O)Oc2ccccc2/C=N/NC(=O)c2ccc(Cl)cc2)cc(OC)c1OC,11.5% (inactive)
10,c1ccc(Nc2nc3ccccc3n3cnnc23)cc1,0.03% (inactive)
11,CCCNC(=O)Cn1c(=O)/c(=C\c2ccc(-c3ccc([N+](=O)[O-])cc3)o2)s/c1=C\C(=O)C(C)(C)C,8.2% (inactive)
12,Oc1ccc(-c2c(C3=CCCCC3)sc3ccccc23)cc1,28.2% (active)
13,O=C(NC(=S)NCC1CCCO1)C(c1ccccc1)c1ccccc1 (centres undefined),0.17% (inactive)
14,O=C(C[n+]1cccc2ccccc21)c1ccccc1,0.14% (inactive)
15,Cn1nnc(NC(=S)NC(=O)/C=C/c2ccco2)n1,0.78% (inactive)
16,COc1ccc(CCNC(=O)C2CC(c3c(Cl)cccc3Cl)=NO2)cc1 (centres undefined),-0.04% (inactive)
17,CC[n+]1c(/C=C/N(C)c2ccccc2)oc2ccc(F)cc21,0.51% (inactive)
18,COc1ccc(N=Nc2nc3ccc(Br)cc3n2C)cc1,0.16% (inactive)
19,CC(=O)Nc1ccc(S(=O)(=O)NCCC(=O)OCC(=O)c2cc(C)ccc2C)cc1,0.05% (inactive)
20,Nc1nc(SCC(=O)Nc2ccc(Cl)cc2)[nH]c(=O)c1-c1ccccc1,0.2% (inactive)

row,SMILES,fluorescence artifact activation
1,O=C1CC(c2cccc(Oc3ccccc3)c2)NC(=O)N1 (centres undefined),0.02% (inactive)
2,O=C(C1=C[C@@H](c2ccc(Br)cc2)C[C@@H](OCc2ccc(CO)cc2)O1)N1CCN(Cc2ccc3c(c2)OCO3)CC1,0.02% (inactive)
3,COc1cc(/C=C/C=C2/CC/C(=C/C=C/c3ccc(O)c(OC)c3)C2=O)ccc1O,7.81% (inactive)
4,Cc1cc(S(=O)(=O)Nc2c(C)nn(C)c2C)c(Cl)cc1Cl,0.08% (inactive)
5,COc1ccc(-c2nn(-c3ccccc3)cc2/C=N/NC(N)=S)cc1OC,8.19% (inactive)
6,CCOC(=O)Cn1c(=NC(=O)c2cc(-c3cccs3)nc3ccccc23)sc2cc(S(N)(=O)=O)ccc21,-0.11% (inactive)
7,Cc1cc2c(cc1S(=O)(=O)CCC(=O)NCCc1ccccc1)OCC(=O)N2,11.3% (inactive)
8,O=C(NCC1CCCO1)c1c(O)nc2sccn2c1=O (centres undefined),1.06% (inactive)
9,C/C(N)=C(/C#N)C(=O)CSc1n[nH]c(-c2cccs2)n1,0.14% (inactive)
10,Cc1c(C(=O)NC2CC2)oc2ccccc12,0.04% (inactive)
11,CCN(CC)c1ccc(/C=c2\sc3nc4ccccc4n3c2=O)c(O)c1,3.44% (inactive)
12,CC(COC(=O)c1ccccc1)(COC(=O)c1ccccc1)/[N+]([O-])=C/c1ccccc1,9.45% (inactive)
13,COC(=O)C1=NN(C(=O)c2ccc(Br)cc2)C(O)(C(C)(C)C)C1 (centres undefined),1.09% (inactive)
14,CCOC(=O)c1cccc(NC(=O)CSc2nc(N)cc(N)n2)c1,-0.04% (inactive)
15,CN1CC=C2C(C#N)=C(N)C(C#N)(C#N)C(Cc3ccccc3)C2C1 (centres undefined),0.22% (inactive)
16,N#C/C(=C/c1ccc(N2CCOCC2)o1)c1ccc(Cl)cc1,0% (inactive)
17,Cn1nccc1NC(=O)Nc1cccc(Cl)c1Cl,13.5% (active)
18,N#C/C(=C/c1ccc(N2CCOCC2)o1)C(=O)NC1CCCCC1,-0.06% (inactive)
19,O=C(C1=C(O)C(=O)N(c2nccs2)C1c1ccccc1)c1cc2ccccc2o1 (centres undefined),-0.02% (inactive)
20,Cc1ccnc(N/C=C(\C#N)c2nc(-c3cccc(Br)c3)cs2)c1,5.15% (inactive)

row,SMILES,fluorescence artifact activation
1,O=C1N(c2cccc(Cl)c2)C(c2ccccc2)N2CCCN12 (centres undefined),-0.04% (inactive)
2,C/C(=C\C=C(C#N)C#N)c1cc(C#N)c(N)o1,3.09% (inactive)
3,COc1ccc(N=Cc2c(O)c3ccccc3n2C(C)=O)cc1,1.91% (inactive)
4,COc1ccc(NC(=O)CS(=O)(=O)c2cccc(Cl)c2)cc1,0.13% (inactive)
5,CSCC(O)Cn1ncc2ccccc2c1=O (centres undefined),-0.02% (inactive)
6,COc1ccccc1/C=[N+](\[O-])C1SC(=S)N(C)C1(C)C (centres undefined),0.01% (inactive)
7,CC1(C)CC(N2CCCC2)=CC(=[N+]2CCCCC2)C1,2.5% (inactive)
8,CC(C)CSC1=NSC2=NC(=O)/C(=C\c3coc4ccccc4c3=O)C(=N)N12,12.7% (active)
9,Cc1ccc(NC(=O)COc2ccc(/C=N/NC(=O)CSCc3ccccc3)cc2)cc1,12.9% (active)
10,CC(C)OC(=O)CN1C(=O)S/C(=C/c2ccc(N3CCCCC3)o2)C1=O,0.64% (inactive)
11,COc1cccc(/C(O)=C/c2nc3ccc(C(=O)NCCc4cccc(C)c4)cc3[nH]c2=O)c1,0.04% (inactive)
12,COc1cc(/C=C2/SC(=S)N(Cc3ccccc3)C2=O)cc(Cl)c1O,1800% (active)
13,CCN1/C(=C\c2ccc3ccccc3[n+]2CC)Sc2cc(C)ccc21,20.2% (active)
14,CC(C)(C)OC(=O)NCCCC[C@@H](C(=O)N1CCN(C(=O)OC(C)(C)C)CC1)n1cc(CCC(=O)O)nn1,0.16% (inactive)
15,O=C(NN1C(=O)/C(=C/c2ccc(O)cc2)SC1=S)c1cccc(O)c1,0.01% (inactive)
16,O=C(N/N=C/c1sc2ccccc2c1O)c1ccccc1,9.97% (inactive)
17,CCOC(=O)C1=C(C)N=c2s/c(=C/c3ccc(OCC(=O)O)cc3)c(=O)n2C1c1ccc(SC)cc1 (centres undefined),0.15% (inactive)
18,c1ccc(-n2ncc(-c3nn[nH]n3)n2)cc1,48.8% (active)
19,Cc1cc(C)c(S(=O)(=O)Nc2ccc3[nH]c(=O)[nH]c3c2)c(C)c1,3.79% (inactive)
